Test results from ChEMBL document CHEMBL4425094, “Novel Benzo[a]quinolizidine Analogs Induce Cancer Cell Death through Paraptosis and Apoptosis” (J Med Chem, 2016).

Key:
DU-145 = test: Cytotoxicity against human DU145 cells assessed as cell growth inhibition after 24 hrs by MTT assay; type: functional, cell-based; conditions: DU-145, 24 h
In short: (§1)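 Cells seeded 24 h in RPMI 1640 + 10% FBS. RWPE-1 was kept in K-SFM with bovine pituitary extract and EGF. Cells then exposed to compounds for 24 h at 37 °C, 5% CO2, with DMSO vehicle and docetaxel as positive control. MTT added for 4 h, absorbance read at 570 nm. Triplicate runs, IC50 reported as mean of three experiments.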

MDA-MB-231 = test: Cytotoxicity against human MDA-MB-231 cells assessed as cell growth inhibition after 24 hrs by MTT assay; type: functional, cell-based; conditions: MDA-MB-231, 24 h; in short: as §1
RWPE-1 = test: Cytotoxicity against human RWPE1 cells assessed as cell growth inhibition after 24 hrs by MTT assay; type: cell-based; conditions: RWPE-1, 24 h; in short: as §1
HeLa = test: Cytotoxicity against human HeLa cells assessed as cell growth inhibition after 24 hrs by MTT assay; type: functional, cell-based; in short: as §1
PC-3 = test: Cytotoxicity against human PC3 cells assessed as cell growth inhibition after 24 hrs by MTT assay; type: functional, cell-based; conditions: PC-3, 24 h; in short: as §1
MCF7 = test: Cytotoxicity against human MCF7 cells assessed as cell growth inhibition after 24 hrs by MTT assay; type: functional, cell-based; conditions: MCF7, 24 h; in short: as §1
K562 = test: Cytotoxicity against human K562 cells assessed as cell growth inhibition after 24 hrs by MTT assay; type: functional, cell-based; conditions: K562, 24 h; in short: as §1

SMILES | IC50 (DU-145) [µM] | IC50 (MDA-MB-231) [µM] | IC50 (RWPE-1) [µM] | IC50 (HeLa) [µM] | IC50 (PC-3) [µM] | IC50 (MCF7) [µM] | IC50 (K562) [µM]
C[C@@H]1C[C@@H](O)C[C@H]2c3cc(OCc4ccc(C(C)(C)C)cc4)c(OCc4ccc(C(C)(C)C)cc4)cc3CCN12 | 2.22 | 3.25 | 1.91 | 2.06 | 3.79 | 0.86 | 2.04
C[C@@H]1CC(=O)C[C@H]2c3cc(OCc4cccc(F)c4)c(OCc4cccc(F)c4)cc3CCN12 | > 20 | 1.3 | > 20 | > 20 | > 20 | > 20 | > 20
C[C@@H]1C[C@H](O)C[C@H]2c3cc4c(cc3CCN12)OCO4 | > 20 | > 20 | > 20 | > 20 | > 20 | > 20 | > 20
C[C@@H]1C[C@@H](O)C[C@H]2c3cc(OCc4cc(F)cc(F)c4)c(OCc4cc(F)cc(F)c4)cc3CCN12 | 1.88 | 2.11 | 4.42 | 1.96 | 1.35 | 1.71 | 1.89
O[C@@H]1CCN2CCc3cc(OCc4ccccc4)c(OCc4ccccc4)cc3[C@@H]2C1 (relative stereo) | > 20 | > 20 | > 20 | > 20 | > 20 | > 20 | > 20
COc1ccc([C@@H]2CC(=O)C[C@H]3c4cc(OCc5ccccc5)c(OCc5ccccc5)cc4CCN23)cc1 (relative stereo) | > 20 | > 20 | > 20 | > 20 | > 20 | > 20 | > 20
CC[C@@H]1CC(=O)C/C=C(/C)[C@H]2c3cc(OCc4ccccc4)c(OCc4ccccc4)cc3CCN12 (relative stereo) | > 20 | > 20 | > 20 | > 20 | > 20 | > 20 | > 20
O[C@@H]1C[C@@H](c2ccc(-c3ccccc3)cc2)N2CCc3cc(OCc4ccccc4)c(OCc4ccccc4)cc3[C@@H]2C1 | 1.36 | 3.28 | 4.42 | 3.42 | 1.16 | 0.28 | 3.24
C[C@@H]1C[C@@H](O)C[C@H]2c3cc4c(cc3CCN12)OCO4 | > 20 | > 20 | > 20 | > 20 | > 20 | > 20 | > 20
CC[C@@H]1C[C@@H](O)C/C=C(/C)[C@H]2c3cc(OCc4ccccc4)c(OCc4ccccc4)cc3CCN12 | > 20 | > 20 | > 20 | > 20 | > 20 | > 20 | > 20
CCOC1c2cc(OCc3cc(C)cc(C)c3)c(OCc3cc(C)cc(C)c3)cc2CCN1C(=O)OC(C)(C)C (configuration not stated) | > 20 | > 20 | > 20 | > 20 | > 20 | > 20 | > 20
O=[N+]([O-])c1ccc([C@@H]2C[C@H](O)C[C@H]3c4cc(OCc5ccccc5)c(OCc5ccccc5)cc4CCN23)cc1 | > 20 | > 20 | > 20 | > 20 | > 20 | > 20 | > 20
O=C1C[C@@H](c2ccccc2)N2CCc3cc(OCc4ccccc4)ccc3[C@@H]2C1 (relative stereo) | > 20 | > 20 | > 20 | > 20 | > 20 | > 20 | > 20
C[C@@H]1CC(=O)C[C@H]2c3cc(OCc4ccc(C(C)(C)C)cc4)c(OCc4ccc(C(C)(C)C)cc4)cc3CCN12 (relative stereo) | > 20 | > 20 | > 20 | > 20 | > 20 | > 20 | > 20
c1ccc(COc2cc3c(cc2OCc2ccccc2)[C@@H]2CCC[C@@H](c4ccccc4)N2CC3)cc1 | > 20 | > 20 | > 20 | > 20 | > 20 | > 20 | > 20
O=C1C[C@@H](c2ccccc2)N2CCc3cc(OCc4ccccc4)c(OCc4ccccc4)cc3[C@@H]2C1 (relative stereo) | > 20 | > 20 | > 20 | > 20 | > 20 | > 20 | > 20
